From ChEMBL document CHEMBL3596178, “Synthesis and biological evaluation of curcumin derivatives containing NSAIDs for their anti-inflammatory activity” (Bioorg Med Chem Lett, 2015)
Calls of active or inactive are those of the source. No cut-off for these calls is given here.

Key:
RAW264.7 = test: Inhibition of TPA-induced cell proliferation of mouse RAW264.7 cells; format: functional, cell-based
In short: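 RAW 264.7 macrophages; proliferation measured by MTT assay. IC50 reported as mean±SD of three independent experiments.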

Mus musculus [1] = test: Anti-inflammatory activity in BALB/c mouse assessed as reduction in TPA-induced ear edema by measuring weight of ear punches at 0.75 uM applied topically 6 mins before to TPA treatment; format: functional
In short: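 Female BALB/c mice; TPA applied topically to ears, test agents applied topically 6 min before TPA. Edema read as weight of 6 mm diameter ear punch biopsies. Screening concentration 0.75 µM.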

Mus musculus [2] = test: Anti-inflammatory activity in BALB/c mouse model of TPA-induced ear edema assessed as reduction in inflammatory cells infiltration at 0.75 uM applied topically 6 mins before to TPA treatment by H and E staining method; format: functional, organism-based
In short: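 Female BALB/c mouse ears pretreated topically with agents or acetone (control), then TPA applied topically. Ear sections stained with H&E and assessed histologically for epidermal hyperkeratosis, stratum corneum thickening and inflammatory cell infiltration.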

Mus musculus [3] = test: Anti-inflammatory activity in BALB/c mouse model of TPA-induced ear edema assessed as reduction in TNFalpha levels at 0.75 uM applied topically 6 mins before to TPA treatment by immunohistochemistry; format: functional, organism-based
Mus musculus [4] = test: Anti-inflammatory activity in BALB/c mouse model of TPA-induced ear edema assessed as reduction in phosphorylated p65 level at 0.75 uM applied topically 6 mins before to TPA treatment by immunohistochemistry; format: functional, organism-based
In short: (§1)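 TPA-induced ear edema in BALB/c mice, agents applied topically before TPA. Ear tissue examined immunohistochemically with a nonphosphorylated p65 antibody and an anti-phospho-Ser536 p65 antibody.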

Mus musculus [5] = test: Anti-inflammatory activity in BALB/c mouse model of TPA-induced ear edema assessed as reduction in IKK activity level at 0.75 uM applied topically 6 mins before to TPA treatment by immunohistochemistry; format: functional, organism-based
Mus musculus [6] = test: Anti-inflammatory activity in BALB/c mouse model of TPA-induced ear edema assessed as reduction in Ikappa-Balpha phosphorylation level at 0.75 uM applied topically 6 mins before to TPA treatment by immunohistochemistry; format: functional, organism-based
In short: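 TPA-induced ear edema in BALB/c mice, agents applied topically before TPA. Ear tissue examined immunohistochemically with an anti-phospho-Ser36 IκBα antibody and a nonphosphorylated IκB antibody.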

Mus musculus [7] = test: Anti-inflammatory activity in BALB/c mouse model of TPA-induced ear edema assessed as reduction in IL-1beta levels at 0.75 uM applied topically 6 mins before to TPA treatment by immunohistochemistry; format: functional, organism-based
Mus musculus [8] = test: Anti-inflammatory activity in BALB/c mouse model of TPA-induced ear edema assessed as reduction in IL-6 levels at 0.75 uM applied topically 6 mins before to TPA treatment by immunohistochemistry; format: functional, organism-based
Mus musculus [9] = test: Anti-inflammatory activity in BALB/c mouse model of TPA-induced ear edema assessed as reduction in p65 nuclear translocation at 0.75 uM applied topically 6 mins before to TPA treatment by immunohistochemistry; format: functional, organism-based; in short: as §1

SMILES: COc1cc(/C=C/C(=O)CC(=O)/C=C/c2ccc(OC(=O)CCc3nc(-c4ccccc4)c(-c4ccccc4)o3)c(OC)c2)ccc1OC(=O)CCc1nc(-c2ccccc2)c(-c2ccccc2)o1
- IC50 (RAW264.7): > 30 µM
- inhibition (INH) (Mus musculus [1]): 10%

SMILES: COc1cc(/C=C/C(=O)CC(=O)/C=C/c2ccc(OC(=O)CCc3nc(-c4ccccc4)c(-c4ccccc4)o3)c(OC)c2)ccc1O
- IC50 (RAW264.7): 19.3 µM
- inhibition (INH) (Mus musculus [1]): 75%

SMILES: COc1cc(/C=C/C(=O)CC(=O)/C=C/c2ccc(OC(=O)c3ccccc3Nc3cccc(Cl)c3C)c(OC)c2)ccc1O
- IC50 (RAW264.7): 9.2 µM
- inhibition (INH) (Mus musculus [1]): 85%

SMILES: COc1ccc2c(c1)c(CC(=O)Oc1ccc(/C=C/C(=O)CC(=O)/C=C/c3ccc(OC(=O)Cc4c(C)n(C(=O)c5ccc(Cl)cc5)c5ccc(OC)cc45)c(OC)c3)cc1OC)c(C)n2C(=O)c1ccc(Cl)cc1
- IC50 (RAW264.7): > 30 µM
- inhibition (INH) (Mus musculus [1]): 10%

SMILES: O=C(Oc1ccccc1C(=O)O)c1ccccc1O
- inhibition (Mus musculus [2]): Active

SMILES: COc1cc(/C=C/C(=O)CC(=O)/C=C/c2ccc(OC(=O)C(C)c3ccc(CC(C)C)cc3)c(OC)c2)ccc1O (stereo unspecified)
- IC50 (RAW264.7): > 30 µM
- inhibition (INH) (Mus musculus [1]): 91.8%

SMILES: COc1cc(/C=C/C(=O)CC(=O)/C=C/c2ccc(OC(=O)c3ccccc3Nc3cccc(C)c3C)c(OC)c2)ccc1OC(=O)c1ccccc1Nc1cccc(C)c1C
- IC50 (RAW264.7): > 30 µM
- inhibition (INH) (Mus musculus [1]): 10%

SMILES: COc1cc(/C=C/C(=O)CC(=O)/C=C/c2ccc(OC(=O)c3ccccc3Nc3cccc(C(F)(F)F)c3)c(OC)c2)ccc1OC(=O)c1ccccc1Nc1cccc(C(F)(F)F)c1
- IC50 (RAW264.7): 12.9 µM
- inhibition (INH) (Mus musculus [1]): 10%

SMILES: COc1cc(/C=C/C(=O)CC(=O)/C=C/c2ccc(OC(=O)c3cc(-c4ccc(F)cc4F)ccc3O)c(OC)c2)ccc1O
- IC50 (RAW264.7): 12.9 µM
- inhibition (INH) (Mus musculus [1]): 10%

SMILES: COc1cc(/C=C/C(=O)CC(=O)/C=C/c2ccc(OC(=O)c3ccccc3Nc3cccc(C(F)(F)F)c3)c(OC)c2)ccc1O
- IC50 (RAW264.7): 5.54 µM
- inhibition (INH) (Mus musculus [1]): 90%

SMILES: CCc1cccc2c3c([nH]c12)C(CC)(CC(=O)Oc1ccc(/C=C/C(=O)CC(=O)/C=C/c2ccc(OC(=O)CC4(CC)OCCc5c4[nH]c4c(CC)cccc54)c(OC)c2)cc1OC)OCC3 (stereo unspecified)
- IC50 (RAW264.7): > 30 µM

SMILES: COc1cc(/C=C/C(=O)CC(=O)/C=C/c2ccc(OC(=O)c3ccccc3OC(=O)c3ccccc3O)c(OC)c2)ccc1OC(=O)c1ccccc1OC(=O)c1ccccc1O
- inhibition (Mus musculus [3]): Active
- inhibition (Mus musculus [4]): Active
- inhibition (Mus musculus [5]): Active
- inhibition (Mus musculus [6]): Active
- IC50 (RAW264.7): > 30 µM
- inhibition (INH) (Mus musculus [1]): 93.3%
- inhibition (Mus musculus [2]): Active

SMILES: COc1cc(/C=C/C(=O)CC(=O)/C=C/c2ccc(OC(=O)c3ccccc3OC(=O)c3ccccc3O)c(OC)c2)ccc1O
- IC50 (RAW264.7): > 30 µM
- inhibition (INH) (Mus musculus [1]): 10%

SMILES: COc1ccc2cc(C(C)C(=O)Oc3ccc(/C=C/C(=O)CC(=O)/C=C/c4ccc(O)c(OC)c4)cc3OC)ccc2c1 (single isomer, unassigned)
- IC50 (RAW264.7): 18.7 µM
- inhibition (INH) (Mus musculus [1]): 87.8%

SMILES: COc1cc(/C=C/C(=O)CC(=O)/C=C/c2ccc(OC(=O)c3ccccc3Nc3cccc(C)c3C)c(OC)c2)ccc1O
- IC50 (RAW264.7): 28 µM
- inhibition (INH) (Mus musculus [1]): 78%

SMILES: COc1cc(/C=C/C(=O)CC(=O)/C=C/c2ccc(OC(=O)C(C)c3ccc(CC(C)C)cc3)c(OC)c2)ccc1OC(=O)C(C)c1ccc(CC(C)C)cc1 (stereo unspecified)
- IC50 (RAW264.7): 7.36 µM

SMILES: COc1cc(/C=C/C(=O)CC(=O)/C=C/c2ccc(OC(=O)c3ccccc3OC(C)=O)c(OC)c2)ccc1OC(=O)c1ccccc1OC(C)=O
- IC50 (RAW264.7): > 30 µM
- inhibition (INH) (Mus musculus [1]): 87.8%

SMILES: COc1cc(/C=C/C(=O)CC(=O)/C=C/c2ccc(OC(=O)c3cc(-c4ccc(F)cc4F)ccc3O)c(OC)c2)ccc1OC(=O)c1cc(-c2ccc(F)cc2F)ccc1O
- IC50 (RAW264.7): > 30 µM
- inhibition (INH) (Mus musculus [1]): 85%

SMILES: COc1cc(/C=C/C(=O)CC(=O)/C=C/c2ccc(OC(=O)c3ccccc3O)c(OC)c2)ccc1OC(=O)c1ccccc1O
- IC50 (RAW264.7): 6.11 µM
- inhibition (INH) (Mus musculus [1]): 38.5%

SMILES: COc1cc(/C=C/C(=O)CC(=O)/C=C/c2ccc(OC(=O)Cc3ccccc3Nc3c(Cl)cccc3Cl)c(OC)c2)ccc1OC(=O)Cc1ccccc1Nc1c(Cl)cccc1Cl
- IC50 (RAW264.7): > 30 µM
- inhibition (INH) (Mus musculus [1]): 10%

SMILES: COc1ccc2cc([C@@H](C)C(=O)Oc3ccc(/C=C/C(=O)CC(=O)/C=C/c4ccc(OC(=O)[C@H](C)c5ccc6cc(OC)ccc6c5)c(OC)c4)cc3OC)ccc2c1
- IC50 (RAW264.7): > 30 µM
- inhibition (INH) (Mus musculus [1]): 10%

SMILES: COc1cc(/C=C/C(=O)CC(=O)/C=C/c2ccc(OC(=O)C(C)c3cccc(C(=O)c4ccccc4)c3)c(OC)c2)ccc1O (stereo unspecified)
- IC50 (RAW264.7): 8.98 µM
- inhibition (INH) (Mus musculus [1]): 68.8%

SMILES: COc1cc(/C=C/C(=O)CC(=O)/C=C/c2ccc(OC(=O)c3ccccc3Nc3cccc(Cl)c3C)c(OC)c2)ccc1OC(=O)c1ccccc1Nc1cccc(Cl)c1C
- IC50 (RAW264.7): 28 µM
- inhibition (INH) (Mus musculus [1]): 10%

SMILES: COc1cc(/C=C/C(=O)CC(=O)/C=C/c2ccc(OC(=O)C(C)c3cccc(C(=O)c4ccccc4)c3)c(OC)c2)ccc1OC(=O)C(C)c1cccc(C(=O)c2ccccc2)c1 (stereo unspecified)
- IC50 (RAW264.7): > 30 µM
- inhibition (INH) (Mus musculus [1]): 10%

SMILES: COc1cc(/C=C/C(=O)CC(=O)/C=C/c2ccc(O)c(OC)c2)ccc1O [CURCUMIN]
- IC50 (RAW264.7): 22.9 µM

SMILES: O=C(O)c1ccccc1O
- inhibition (Mus musculus [2]): Active

SMILES: COc1cc(/C=C/C(=O)CC(=O)/C=C/c2ccc(OC(=O)c3ccccc3OC(C)=O)c(OC)c2)ccc1O
- IC50 (RAW264.7): > 30 µM
- inhibition (INH) (Mus musculus [1]): 10%

SMILES: COc1cc(/C=C/C(=O)CC(=O)/C=C/c2ccc(OC(=O)c3ccccc3O)c(OC)c2)ccc1O
- inhibition (Mus musculus [7]): Active
- inhibition (Mus musculus [8]): Active
- inhibition (Mus musculus [9]): Active
- inhibition (Mus musculus [5]): Active
- inhibition (Mus musculus [6]): Active
- IC50 (RAW264.7): > 30 µM
- inhibition (INH) (Mus musculus [1]): 91.8%
- inhibition (Mus musculus [2]): Active

SMILES: CCc1cccc2c3c([nH]c12)C(CC)(CC(=O)Oc1ccc(/C=C/C(=O)CC(=O)/C=C/c2ccc(O)c(OC)c2)cc1OC)OCC3 (stereo unspecified)
- IC50 (RAW264.7): 25.3 µM
- inhibition (INH) (Mus musculus [1]): 10%

SMILES: COc1cc(/C=C/C(=O)CC(=O)/C=C/c2ccc(OC(=O)Cc3ccccc3Nc3c(Cl)cccc3Cl)c(OC)c2)ccc1O
- IC50 (RAW264.7): > 30 µM
- inhibition (INH) (Mus musculus [1]): 10%
